Bioassay records deposited in PubChem BioAssay by several laboratories.
Compounds with a hit are over-represented: about 5.1% of the library has one in this group of screens.
STAT1 activator – increases IFN-gamma driven STAT1 reporter signal. activation (% of control), % at 5.5 µM. AID 932. 200,000 tested, 2.6% active. NIH 3T3 STAT1-luciferase reporter, luminescence; 100% = IFN-gamma alone, no compound;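 active means activation above the screen-wide mean activation plus 3 SD, cut at about 130% in these data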;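 further: raw ratio to IFN-gamma control signal so 100% means no change and 0% no light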
STAT1 inh – inhibitors of IFN-gamma induced STAT1 signaling; NIH 3T3 STAT1-luciferase reporter, luminescence; inhibition, % at 5.5 µM; 200,000 tested, 0.35% active;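 active means inhibition above a set limit, the mean inhibition across all tested compounds plus 3 SD, cut at about 34% in these data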;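 further: 0% = IFN-gamma with DMSO and 100% = IFN-gamma with 300 µM nifuroxazide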
STAT3 act – STAT3 signaling activation | activation (% of control), % at 5.6 µM | 190,000 tested, 0.91% active | U3A cells, IL-6 STAT3-luciferase reporter, luminescence; 100% = signal with IL-6 EC80 alone | AID 871;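 active means activation above the screen-wide mean of compound activation plus 3 SD, cut at about 130% in these data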;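 further: 0% = background luminescence of wells with medium and substrate only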
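Assay system – human STAT1-deficient U3A cells with stable STAT3-luciferase reporter · Also added – IL-6 (33 ng/mL) · Schedule – compound 1 h, then IL-6 6 h at 37 °C · Technique – reporter luminescence signal · Evaluation – % activation versus median of IL-6-stimulated wells · Benchmarks – IL-6-only wells as 100% reference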
STAT3 blocker – STAT3 signaling inhibition | 190,000 tested, 0.89% active | U3A cells, IL-6 STAT3-luciferase reporter, luminescence; host cell line lacks STAT1 | inhibition, % at 5.5 µM;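 active means inhibition above the mean inhibition across all screened compounds plus 3 SD, cut at about 44% in these data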;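 further: 0% = DMSO only wells and 100% = 100 µM nifuroxazide control wells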
APP 5'UTR act – APP 5'UTR luciferase reporter activation. activation, % at 2 µM. SH-SY5Y APP 5'UTR luciferase reporter, luminescence; zero percent = DMSO vehicle wells. AID 1276. 190,000 tested, 1% active;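 active means activation above a set limit, based on mean plus 3 SD of controls, cut at about 140% in these data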
NF-kB expr up – raises NF-kB expression in human neuronal cells. NF-kB reporter expression; stronger effect = higher value. fold change at 12.5 µM. 190,000 tested, 1.6% active. AID 1239; in the data active means fold change above about 3.3
* = called active by the depositor.

c1ccc(-c2nc3cc4ccccc4cc3[nH]2)nc1 was read as STAT1 activator 60, STAT1 inh 44*, STAT3 act 28, STAT3 blocker 86*, APP 5'UTR act 157* and NF-kB expr up 2.8.
`COc1ccc(C(=O)NCc2nnc(SCC(=O)N3CCc4ccccc43)n2CCc2ccccc2)cc1` gave STAT1 activator 96, STAT1 inh 5, STAT3 act 99, STAT3 blocker 0, APP 5'UTR act 4 and NF-kB expr up 1.4.
Screening CC(C)C(=O)Nc1ccccc1C(=O)OCC(=O)c1ccc2c(c1)OCCO2 returned STAT1 activator 139*, STAT1 inh -43, STAT3 act 102, STAT3 blocker -8, APP 5'UTR act 31 and NF-kB expr up 0.85.
CCCCCn1nc(C)c(/C=N/NC(=O)c2ccoc2C)c1C was read as STAT1 activator 119, STAT1 inh -20, STAT3 act 101, STAT3 blocker 0, APP 5'UTR act 59 and NF-kB expr up 1.2.
CCCCc1ccc(-c2nc(-c3ccncc3)no2)cc1 was read as STAT1 activator 116, STAT1 inh -16, STAT3 act 100, STAT3 blocker 4, APP 5'UTR act 176* and NF-kB expr up 7*.
Screening O=C(/C=C/c1ccccc1)Nc1ccc2c(c1)C(=O)NC2=O returned STAT1 activator 129*, STAT1 inh -31, STAT3 act 98, STAT3 blocker 11, APP 5'UTR act 8 and NF-kB expr up 1.5.
Screening C=C(C(=O)c1ccccc1)C(C)C(=C)C(=O)c1ccccc1 returned STAT1 activator 83, STAT1 inh 18, STAT3 act 94, STAT3 blocker 6, APP 5'UTR act -41 and NF-kB expr up 8.5*.
`FC(F)C(F)(F)C(F)(F)C(F)(F)c1cc(-c2ccccc2)n[nH]1` gave STAT1 activator 126, STAT1 inh -27, STAT3 act 99, STAT3 blocker 7, APP 5'UTR act 25 and NF-kB expr up 5.1*.
For Cc1ccc(O)c(C(=O)CC(=O)c2cccc(F)c2)c1 the results were STAT1 activator 130*, STAT1 inh -32, STAT3 act 102, STAT3 blocker 4, APP 5'UTR act 84 and NF-kB expr up 1.5.
For CC(C)(C)n1ncc2c(=O)n(CC(=O)c3ccc(Cl)cc3)cnc21 the results were STAT1 activator 154*, STAT1 inh -59, STAT3 act 105, STAT3 blocker -4, APP 5'UTR act 121 and NF-kB expr up 2.8.
Screening C/C(=N\Nc1nc2c(s1)CCCC2)c1ccccc1 returned STAT1 activator 149*, STAT1 inh -53, STAT3 act 184*, STAT3 blocker -101, APP 5'UTR act 15 and NF-kB expr up 2.1.
`O=C(/C=C/c1ccccc1Cl)NCc1cccs1` gave STAT1 activator 131*, STAT1 inh -35, STAT3 act 108, STAT3 blocker -12, APP 5'UTR act 31 and NF-kB expr up 2.
`CC12CCC(C(=O)N(NC(=O)c3ccccc3Cl)C1=O)C2(C)C` (stereo unspecified) gave STAT1 activator 97, STAT1 inh 4, STAT3 act 101, STAT3 blocker 1, APP 5'UTR act 21 and NF-kB expr up 1.2.
CCOC(=O)c1ccc(NC(=O)N2CCN(Cc3ccccc3)CC2)cc1 was read as STAT1 activator 108, STAT1 inh -10, STAT3 act 133*, STAT3 blocker -28, APP 5'UTR act 15 and NF-kB expr up 0.83.
Screening COc1ccc(N(CC(=O)NCc2ccccc2C)S(=O)(=O)c2ccccc2[N+](=O)[O-])c(OC)c1 returned STAT1 activator 92, STAT1 inh 9, STAT3 act 96, STAT3 blocker 5, APP 5'UTR act -10 and NF-kB expr up 0.72.
For CC(C(=O)NCC1CCCCC1)N(C)CC(=O)Nc1ccc(N2CCOCC2)cc1 (stereo unspecified) the results were STAT1 activator 99, STAT1 inh 0, STAT3 act 100, STAT3 blocker 3, APP 5'UTR act 1 and NF-kB expr up 1.2.
Cc1csc(SCc2nnc(-c3ccccc3Br)o2)n1 was read as STAT1 activator 134*, STAT1 inh -37, STAT3 act 98, STAT3 blocker 7, APP 5'UTR act 185* and NF-kB expr up 5.4*.
`CCc1ccc(C2c3[nH]c4ccccc4c3CCN2C(=O)CNC(N)=O)cc1` (stereo unspecified) gave STAT1 activator 98, STAT1 inh 0, STAT3 act 122, STAT3 blocker -18, APP 5'UTR act -1 and NF-kB expr up 1.1.
`CCCNC1=CC(=O)CC(C)(C)C1` gave STAT1 activator 103, STAT1 inh -4, STAT3 act 104, STAT3 blocker -4, APP 5'UTR act 12 and NF-kB expr up 1.
`Cc1ccc(-n2nnc(-c3cccnc3Cl)n2)cc1` gave STAT1 activator 126, STAT1 inh -26, APP 5'UTR act 204* and NF-kB expr up 8.6*.
O=C(CCS(=O)(=O)CCN1CCOCC1)NCNC(=O)CCS(=O)(=O)CCN1CCOCC1 was read as STAT1 activator 104, STAT1 inh -5, STAT3 act 104, STAT3 blocker 1, APP 5'UTR act 3 and NF-kB expr up 1.1.
COc1ccccc1CN1CCN(Cc2nc(-c3cccs3)no2)CC1 was read as STAT1 activator 109, STAT1 inh -11, STAT3 act 107, STAT3 blocker 4, APP 5'UTR act 28 and NF-kB expr up 1.6.
COc1ccccc1-c1cc(C(=O)NCCc2ccccc2)no1 was read as STAT1 activator 120, STAT1 inh -21, STAT3 act 98, STAT3 blocker 9, APP 5'UTR act 51 and NF-kB expr up 3.8*.
`CC(C)(C)c1nnc2cccc(Cl)n12` gave STAT1 activator 108, STAT1 inh -11, STAT3 act 100, STAT3 blocker 4, APP 5'UTR act -12 and NF-kB expr up 1.1.
`Cn1c(-c2ccc(F)cc2)cnc1SCC(=O)N1CCCCC1` gave STAT1 activator 138*, STAT1 inh -42, STAT3 act 72, STAT3 blocker 34, APP 5'UTR act 123 and NF-kB expr up 3.9*.
Screening CC/C(=N\NC(=O)c1c[nH]c2ccccc12)c1cccs1 returned STAT1 activator 136*, STAT1 inh -41, STAT3 act 115, STAT3 blocker -12, APP 5'UTR act 96 and NF-kB expr up 2.1.
`CCOC(=O)CNC(=O)c1sc(NC(=O)c2ccccc2F)nc1C` gave STAT1 activator 129*, STAT1 inh -31, STAT3 act 102, STAT3 blocker 0, APP 5'UTR act 91 and NF-kB expr up 2.5.
For COc1ccccc1Oc1ccc(N/C=C/C(=O)c2ccc(C)o2)cc1 the results were STAT1 activator 132*, STAT1 inh -35, STAT3 act 99, STAT3 blocker 11, APP 5'UTR act 93 and NF-kB expr up 1.7.
